These results are taken from ChEMBL document CHEMBL1122644, “Ring-substituted 1,2-dialkylated 1,2-bis(hydroxyphenyl)ethanes. 2. Synthesis and estrogen receptor binding affinity of 4,4'-, 5,5'-, and 6,6'-disubstituted metahexestrols” (J Med Chem, 1984).

Assay [1] concerns the target Estrogen receptor (Bos taurus) (UniProt Q9XSB5+P49884). Description: Relative binding affinity for calf uterine estrogen receptor is the ratio of molar concentrations of 17-beta-estradiol and compound required to decrease amount of bound [3H]-E2 by 50% X 100. The assay is classed as protein assay. The gist of the method:
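Calf uterine cytosol incubated with [3H]estradiol and competitor at 4 °C for 16 h. Free ligand removed with dextran-coated charcoal, then centrifuged and a supernatant aliquot counted. Six competitor concentrations chosen to span 50% competition on a semilog plot. Molar concentrations of unlabeled estradiol and test compound giving 50% reduction in binding were read from the plot.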

In assay [2] the target is T1, Estrogen receptor (Mus musculus) (UniProt O08537+P19785). Briefly: Anti-estrogenic activity in mouse uterotrophic assay at 2.5 ug. The class given is functional. The gist of the method:
(§1)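 Immature female NMRI mice, 20 days old (14.5 ± 1.2 g), randomized into groups of 10. Test compound in olive oil (0.1 mL) given subcutaneously daily for 3 days alongside estrone stimulation. Uteri removed 24 h after last injection, fixed in Bouin's solution, washed, dried and weighed. Readout is inhibition of estrone-stimulated uterine growth.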

Assay [3] concerns the target T1, Estrogen receptor (Mus musculus). Briefly: Anti-estrogenic activity in mouse uterotrophic assay at 50 ug. The assay is classed as functional. In outline: as §1
Assay [4] has the same target. Description: Estrogenic activity in mouse uterotrophic assay at 0 ug. The assay is classed as functional. On the set-up: unit not given here. In outline: (§2)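 Uterotrophic test in 20-day-old immature female NMRI mice (14.5 ± 1.2 g), 10 per group. Daily s.c. injections of compound in 0.1 mL olive oil for 3 days. Uteri excised 24 h after final dose, Bouin-fixed, washed, dried and weighed to measure stimulation of uterine growth.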

The target is the same in assay [5]. Briefly: Anti-estrogenic activity in mouse uterotrophic assay at 0 ug. The class given is functional. Also on record: unit not given here. In outline: as §1
Assay [6] shares this target. Description: Anti-estrogenic activity in mouse uterotrophic assay at 5 ug. The class given is functional. The gist of the method: as §1
Assay [7] shares this target. Description: Anti-estrogenic activity in mouse uterotrophic assay at 500 ug. The class given is functional. The gist of the method: as §1
The target is the same in assay [8]. Briefly: Anti-estrogenic activity in mouse uterotrophic assay at 25 ug. The class given is functional. The gist of the method: as §1
Assay [9] shares this target. Briefly: Anti-estrogenic activity as inhibition of estrone-stimulated uterine growth in mice at 2.5 mg/kg. The assay is classed as functional, organism-based. Also on record: dose 2.5 mg/kg. In outline:
as §1

Assay [10] shares this target. Description: Estrogenic activity in mouse uterotrophic assay at 24 ug. The assay is classed as functional. The gist of the method: as §2
Assay [11] shares this target. Briefly: Estrogenic activity in mouse uterotrophic assay at 0.8 ug. The class given is functional. In outline:
as §2

For assay [12] the target is unchanged. Description: Estrogenic activity in mouse uterotrophic assay at 80 ug. The class given is functional. In outline:
as §2

Assay [13] has the same target. Description: Estrogenic activity as uterotrophic effect in mice at 800 ug dose. The class given is functional. In outline: as §2
For assay [14] the target is unchanged. Description: Estrogenic activity in mouse uterotrophic assay at 8 ug. The assay is classed as functional. In outline: as §2
Assay [15] shares this target. Briefly: Anti-estrogenic activity as inhibition of estrone-stimulated uterine growth in mice at 5 mg/kg. Also on record: dose 5 mg/kg. The class given is functional, organism-based. The gist of the method: as §1
Assay [16] has the same target. Briefly: Anti-estrogenic activity as inhibition of estrone-stimulated uterine growth in mice at 50 mg/kg. The assay is classed as functional, organism-based. Also on record: dose 50 mg/kg. In outline: as §1
Assay [17] has the same target. Description: Estrogenic activity in mouse uterotrophic assay at 2 ug. The class given is functional. In outline:
as §2

Assay [18] shares this target. Description: Estrogenic activity in mouse uterotrophic assay at 16 ug. The assay is classed as functional. In outline:
as §2

Assay [19] has the same target. Description: Anti-estrogenic activity as inhibition of estrone-stimulated uterine growth in mice at 1 mg/kg. The assay is classed as functional, organism-based. Also on record: dose 1 mg/kg. The gist of the method:
as §1

The target is the same in assay [20]. Description: Anti-estrogenic activity in mouse uterotrophic assay at 1 ug. The class given is functional. Also on record: unit not given here. The gist of the method: as §1
The target is the same in assay [21]. Description: Estrogenic activity in mouse uterotrophic assay at 240 ug. The class given is functional. In outline:
as §2

For assay [22] the target is unchanged. Description: Anti-estrogenic activity as inhibition of estrone-stimulated uterine growth in mice at 25 mg/kg. The class given is functional, organism-based. On the set-up: dose 25 mg/kg. The gist of the method:
as §1

Assay [23] has the same target. Briefly: Estrogenic activity in mouse uterotrophic assay at 800 ug. The assay is classed as functional. In outline:
as §2

Assay [24] shares this target. Description: Anti-estrogenic activity as inhibition of estrone-stimulated uterine growth in mice at 100 mg/kg. Also on record: dose 100 mg/kg. The class given is functional, organism-based. The gist of the method:
as §1

Assay [25] shares this target. Briefly: Anti-estrogenic activity in mouse uterotrophic assay at 250 ug. The assay is classed as functional. In outline:
as §1

Assay [26] shares this target. Description: Anti-estrogenic activity as inhibition of estrone-stimulated uterine growth in mice at 250 mg/kg. Also on record: dose 250 mg/kg. The class given is functional, organism-based. In outline: as §1
The target is the same in assay [27]. Briefly: Anti-estrogenic activity in mouse uterotrophic assay at 100 ug. On the set-up: unit not given here. The assay is classed as functional. The gist of the method:
as §1

For assay [28] the target is unchanged. Briefly: Estrogenic activity in mouse uterotrophic assay at 0.1 ug. The class given is functional. In outline:
as §2

Assay [29] shares this target. Description: Estrogenic activity in mouse uterotrophic assay at 1000 ug. The assay is classed as functional. Also on record: unit not given here. The gist of the method: as §2
Assay [30] has the same target. Briefly: Anti-estrogenic activity as inhibition of estrone-stimulated uterine growth in mice at 10 mg/kg. The assay is classed as functional, organism-based. On the set-up: dose 10 mg/kg. In outline: as §1
Assay [31] shares this target. Briefly: Estrogenic activity in mouse uterotrophic assay at 100 ug. The assay is classed as functional. Also on record: unit not given here. The gist of the method: as §2
Assay [32] has the same target. Briefly: Anti-estrogenic activity in mouse uterotrophic assay at 10 ug. The class given is functional. Also on record: unit not given here. The gist of the method: as §1
Assay [33] has the same target. Briefly: Estrogenic activity in mouse uterotrophic assay at 1 ug. The class given is functional. The gist of the method: as §2
For assay [34] the target is unchanged. Description: Estrogenic activity in mouse uterotrophic assay at 10 ug. The assay is classed as functional. Also on record: unit not given here. The gist of the method: as §2

T1 sequence (O08537 whole entry, looked up): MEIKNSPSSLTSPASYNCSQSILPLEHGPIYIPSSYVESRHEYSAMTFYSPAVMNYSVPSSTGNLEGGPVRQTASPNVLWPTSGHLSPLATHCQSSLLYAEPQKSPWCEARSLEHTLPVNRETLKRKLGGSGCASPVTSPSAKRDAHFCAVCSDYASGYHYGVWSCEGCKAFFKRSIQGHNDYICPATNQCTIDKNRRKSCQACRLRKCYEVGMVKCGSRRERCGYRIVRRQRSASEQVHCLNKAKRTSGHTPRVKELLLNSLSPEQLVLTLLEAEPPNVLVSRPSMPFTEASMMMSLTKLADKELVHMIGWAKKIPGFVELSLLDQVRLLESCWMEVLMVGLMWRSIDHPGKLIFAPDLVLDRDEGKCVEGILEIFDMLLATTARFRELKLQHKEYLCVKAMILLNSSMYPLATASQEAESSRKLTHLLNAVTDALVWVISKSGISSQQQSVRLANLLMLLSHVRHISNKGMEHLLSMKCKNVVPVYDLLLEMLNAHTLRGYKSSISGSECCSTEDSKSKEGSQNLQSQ
T1 sequence (P19785 whole entry, looked up): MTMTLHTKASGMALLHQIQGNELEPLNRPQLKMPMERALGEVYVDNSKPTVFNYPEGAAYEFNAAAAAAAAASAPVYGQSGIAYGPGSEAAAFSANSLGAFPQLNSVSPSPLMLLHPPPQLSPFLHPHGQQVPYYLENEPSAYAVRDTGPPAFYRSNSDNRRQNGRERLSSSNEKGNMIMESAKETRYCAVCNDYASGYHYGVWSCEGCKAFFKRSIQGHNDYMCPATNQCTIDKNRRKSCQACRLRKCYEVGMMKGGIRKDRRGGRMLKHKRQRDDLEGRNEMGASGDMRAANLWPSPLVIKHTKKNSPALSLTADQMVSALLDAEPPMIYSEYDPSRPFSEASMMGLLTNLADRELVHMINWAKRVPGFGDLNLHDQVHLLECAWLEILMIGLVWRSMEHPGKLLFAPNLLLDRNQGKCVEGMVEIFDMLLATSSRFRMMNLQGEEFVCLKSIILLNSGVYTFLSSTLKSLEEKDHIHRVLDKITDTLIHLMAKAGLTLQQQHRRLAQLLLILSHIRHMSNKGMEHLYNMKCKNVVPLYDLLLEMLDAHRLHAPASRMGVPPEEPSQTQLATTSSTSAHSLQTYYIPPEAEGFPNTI

`CCC(c1ccc(COC)c(O)c1)C(CC)c1ccc(COC)c(O)c1` (stereo not given): the RBA in [1] was 0.03.
For `CCC(c1ccc(O)c(Cl)c1)C(CC)c1ccc(O)c(Cl)c1` (stereo not given), in assay [1], the RBA amounted to 1.6.
As to `CC[C@H](c1ccc(O)cc1)[C@@H](CC)c1ccc(O)cc1`, the RBA in assay [1] was determined as 27.
For the compound `CCC(c1ccc(C(C)=O)c(O)c1)C(CC)c1ccc(C(C)=O)c(O)c1` (stereo not given), in assay [1], the RBA is below 0.01.
On the same count and under the same terms, in the case of `CCC(c1cc(O)cc(Cl)c1)C(CC)c1cc(O)cc(Cl)c1` (stereo not given) it was 0.03; in that of `CCC(c1ccc(CN(C)C)c(O)c1)C(CC)c1ccc(CN(C)C)c(O)c1` (stereo not given), below 0.01.
Usually inhibition stands for the relative decrease from the control value, in per cent. On to `CCC(c1cccc(O)c1)C(CC)c1cccc(O)c1` (stereo not given), for which the Activity in assay [2] was determined as 29.5; in assay [3], 28.3; in assay [4], 10.7; in assay [5], 12.5; in [6], 23.5; in [7] it was 30.9. In addition, the Activity in assay [8] was found to be 28.1; in assay [10], 18.5; in [11], 11.8; in [12], 30.5; in assay [14] it was 14.4. This compound returned an inhibition in [9] of 27%. For the same compound, in assay [1], the RBA stood at 10. The Weight (mg/g) in [13] came to 30.8%.
On to `CCC(c1ccc(O)c(COC)c1)C(CC)c1ccc(O)c(COC)c1` (stereo not given), for which, in assay [1], the RBA came to 0.55.
Same read-out and setting: in the case of `CCc1cc(C(CC)C(CC)c2ccc(O)c(CC)c2)ccc1O` (stereo not given) it was 1.2; in that of `CCC(c1ccc(O)c(N(C)C)c1)C(CC)c1ccc(O)c(N(C)C)c1` (stereo not given), below 0.01.
Still for that read-out and setting: then `CCC(c1ccc(N(C)C)c(O)c1)C(CC)c1ccc(N(C)C)c(O)c1` (stereo not given), with below 0.01; and `CCC(c1cc(O)ccc1O)C(CC)c1cc(O)ccc1O` (stereo not given), with below 0.01.
Same read-out and setting: then `CCC(c1ccc(O)c(I)c1)C(CC)c1ccc(O)c(I)c1` (stereo not given), with 0.17.
Take `CCC(c1ccc(F)c(O)c1)C(CC)c1ccc(F)c(O)c1` (stereo not given): the inhibition in assay [15] came out at 25%; in assay [16], 50%; in [19] it was 7%; in assay [22] it was 32%; in assay [24], 60%; in [26] it was 51%. The Activity in assay [3] was determined as 24.7; in assay [4], 8.7; in [5], 13.5; in assay [17], 8.9; in assay [18] it was 25.4; in assay [6], 30.2. Also, the Activity in assay [8] turned out to be 28.6; in [20], 34.2; in assay [21] it was 32.8; in assay [12], 31.8; in assay [23], 32.6; in [14], 18.5. Further, the Activity in assay [25] stood at 24.4; in assay [27] it was 22.4. Besides, the RBA in assay [1] is 1.1.
For `CCc1ccc(C(CC)C(CC)c2ccc(CC)c(O)c2)cc1O` (stereo not given), the RBA in [1] stood at 0.04.
On the same count and under the same terms, then `CCC(c1ccc(CO)c(O)c1)C(CC)c1ccc(CO)c(O)c1` (stereo not given), with 0.03.
For `CCC(c1ccc(C)c(O)c1)C(CC)c1ccc(C)c(O)c1` (stereo not given), the Activity in assay [28] was found to be 14.3; in assay [4] it was 13.9; in assay [29], 43.5; in [5] it was 14.8; in [31], 46.2; in assay [20], 34.3. Besides, the Activity in assay [32] worked out at 39.6; in assay [33], 21.7; in [34], 45; in assay [27], 41.8. Also, the results for the inhibition in assay [19] and in [30] were 24% and 3%, respectively. In addition, the RBA in [1] was 0.73.
Take `CCC(c1cc(O)cc(O)c1)C(CC)c1cc(O)cc(O)c1` (stereo not given): in [1], the RBA worked out at 0.01.
On the same count and under the same terms, in the case of `CCC(c1ccc(O)c(C(C)=O)c1)C(CC)c1ccc(O)c(C(C)=O)c1` (stereo not given) it was below 0.01; in that of `CCC(c1ccc(O)c(Br)c1)C(CC)c1ccc(O)c(Br)c1` (stereo not given), 0.25.
